From ChEMBL document CHEMBL1152612, “Ursolic acid derivatives induce cell cycle arrest and apoptosis in NTUB1 cells associated with reactive oxygen species” (Bioorg Med Chem, 2009)
Blank lines part the entries; values can stand above or below the compound they belong to. Calls of active or inactive are those of the source. No cut-off for these calls is given here.

How the values were obtained:
[1] = Cytotoxicity against human NTUB1 cells assessed as cell viability at >30 uM after 72 hrs by MTT assay; type: functional
Procedure, shortened: (§1)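 Cells grown in RPMI 1640 with 10% FBS, penicillin/streptomycin and 2 mM L-glutamine at 37 °C under 5% CO₂. Seeded 1800 cells/well, left overnight, then given graded compound concentrations for 72 h; compounds diluted from DMSO, 0.1% DMSO in medium and in controls. MTT 2 mg/mL in PBS for 3 h, formazan dissolved in DMSO, absorbance 540 nm. Viability given as % of control; IC50 by median-effect analysis, mean ± SD.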

[2] = Cytotoxicity against human NTUB1 cells after 72 hrs by MTT assay; type: functional, cell-based; settings: NTUB1, 72 h; procedure, shortened: as §1
PC-3 = test: Cytotoxicity against human PC3 cells at 50 uM after 72 hrs by MTT assay; type: functional, cell-based; procedure, shortened: as §1
A549 = test: Cytotoxicity against human A549 cells at 50 uM after 72 hrs by MTT assay; type: functional, cell-based; procedure, shortened: as §1
NTUB1 [3] = test: Increase in intracellular reactive oxygen species level in human NTUB1 cells at 40 uM after 24 hrs by DCFH-DA staining; type: functional, cell-based
Procedure, shortened: (§2)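 NTUB1 cells treated for 24 or 48 h, with or without 1 mM N-acetylcysteine. DCFH-DA (10 µM) added 30 min before harvest; cells then trypsinized, PBS-washed, and DCF green fluorescence read at once by flow cytometry through a 525 nm band-pass filter. Three independent experiments.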

NTUB1 [4] = test: Increase in intracellular reactive oxygen species level in human NTUB1 cells at 40 uM after 24 hrs in presence of 1 mM N-acetyl-cysteine by DCFH-DA staining; type: functional, cell-based; procedure, shortened: as §2
NTUB1 [5] = test: Increase in intracellular reactive oxygen species level in human NTUB1 cells at 20 uM after 48 hrs by DCFH-DA staining; type: functional, cell-based; procedure, shortened: as §2
NTUB1 [6] = test: Increase in intracellular reactive oxygen species level in human NTUB1 cells at 40 uM after 48 hrs by DCFH-DA staining; type: functional, cell-based; procedure, shortened: as §2
NTUB1 [7] = test: Increase in intracellular reactive oxygen species level in human NTUB1 cells at 40 uM after 48 hrs in presence of 1 mM N-acetyl-cysteine by DCFH-DA staining; type: functional, cell-based; procedure, shortened: as §2
[8] = Induction of apoptosis in human NTUB1 cells assessed as accumulation at subG1 phase at 10 uM after 24 hrs using propidium iodide staining by flow cytometry; type: functional
Procedure, shortened: (§3)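 NTUB1 cells plated at 8 × 10⁵ per 10 cm dish and exposed to compound for 24 or 48 h; untreated controls got medium alone. Cells trypsinized, PBS-washed and fixed overnight in ice-cold MeOH at −20 °C, then stained with 50 µg/mL propidium iodide plus RNase A. DNA content was read by flow cytometry, with apoptosis taken as sub-G1 accumulation. Three independent experiments.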

[9] = Cell cycle arrest in human NTUB1 cells assessed as accumulation at G1 phase at 10 uM after 24 hrs using propidium iodide staining by flow cytometry; type: functional, cell-based; procedure, shortened: as §3
[10] = Cell cycle arrest in human NTUB1 cells assessed as accumulation at S phase at 10 uM after 24 hrs using propidium iodide staining by flow cytometry; type: functional, cell-based; procedure, shortened: as §3
[11] = Cell cycle arrest in human NTUB1 cells assessed as accumulation at G2/M phase at 10 uM after 24 hrs using propidium iodide staining by flow cytometry; type: functional, cell-based; procedure, shortened: as §3
[12] = Induction of apoptosis in human NTUB1 cells assessed as accumulation at subG1 phase at 20 uM after 24 hrs using propidium iodide staining by flow cytometry; type: functional; procedure, shortened: as §3
[13] = Cell cycle arrest in human NTUB1 cells assessed as accumulation at G1 phase at 20 uM after 24 hrs using propidium iodide staining by flow cytometry; type: functional, cell-based; procedure, shortened: as §3
[14] = Cell cycle arrest in human NTUB1 cells assessed as accumulation at S phase at 20 uM after 24 hrs using propidium iodide staining by flow cytometry; type: functional, cell-based; procedure, shortened: as §3
[15] = Cell cycle arrest in human NTUB1 cells assessed as accumulation at G2/M phase at 20 uM after 24 hrs using propidium iodide staining by flow cytometry; type: functional, cell-based; procedure, shortened: as §3
[16] = Induction of apoptosis in human NTUB1 cells assessed as accumulation at subG1 phase at 40 uM after 24 hrs using propidium iodide staining by flow cytometry; type: functional; procedure, shortened: as §3
[17] = Cell cycle arrest in human NTUB1 cells assessed as accumulation at G1 phase at 40 uM after 24 hrs using propidium iodide staining by flow cytometry; type: functional, cell-based; procedure, shortened: as §3
[18] = Cell cycle arrest in human NTUB1 cells assessed as accumulation at S phase at 40 uM after 24 hrs using propidium iodide staining by flow cytometry; type: functional, cell-based; procedure, shortened: as §3
[19] = Cell cycle arrest in human NTUB1 cells assessed as accumulation at G2/M phase at 40 uM after 24 hrs using propidium iodide staining by flow cytometry; type: functional, cell-based; procedure, shortened: as §3
[20] = Induction of apoptosis in human NTUB1 cells assessed as accumulation at subG1 phase at 20 uM after 48 hrs using propidium iodide staining by flow cytometry; type: functional; procedure, shortened: as §3
[21] = Cell cycle arrest in human NTUB1 cells assessed as accumulation at G1 phase at 20 uM after 48 hrs using propidium iodide staining by flow cytometry; type: functional, cell-based; procedure, shortened: as §3
[22] = Cell cycle arrest in human NTUB1 cells assessed as accumulation at S phase at 20 uM after 48 hrs using propidium iodide staining by flow cytometry; type: functional, cell-based; procedure, shortened: as §3
[23] = Cell cycle arrest in human NTUB1 cells assessed as accumulation at G2/M phase at 20 uM after 48 hrs using propidium iodide staining by flow cytometry; type: functional, cell-based; procedure, shortened: as §3
[24] = Induction of apoptosis in human NTUB1 cells assessed as accumulation at subG1 phase at 40 uM after 48 hrs using propidium iodide staining by flow cytometry; type: functional; procedure, shortened: as §3
[25] = Cell cycle arrest in human NTUB1 cells assessed as accumulation at G1 phase at 40 uM after 48 hrs using propidium iodide staining by flow cytometry; type: functional, cell-based; procedure, shortened: as §3
[26] = Cell cycle arrest in human NTUB1 cells assessed as accumulation at S phase at 40 uM after 48 hrs using propidium iodide staining by flow cytometry; type: functional, cell-based; procedure, shortened: as §3
[27] = Cell cycle arrest in human NTUB1 cells assessed as accumulation at G2/M phase at 40 uM after 48 hrs using propidium iodide staining by flow cytometry; type: functional, cell-based; procedure, shortened: as §3
NTUB1 [28] = test: Increase in intracellular reactive oxygen species level in human NTUB1 cells at 20 uM after 48 hrs in presence of 1 mM N-acetyl-cysteine by DCFH-DA staining; type: functional, cell-based; procedure, shortened: as §2
Tubulin (Homo sapiens) = Tubulin (Homo sapiens) (UniProt P68371+Q9H4B7+P0DPH7+P68366+Q13509+Q71U36+P04350+Q3ZCM7+P07437+P68363+Q9BQE3+Q6PEY2+Q13885+Q9BVA1+Q9BUF5); test: Inhibition of tubulin polymerization in human NTUB1 cells assessed as blockade of microtubule assembly at 10 nM by indirect immunofluorescence staining; type: cell-based
Procedure, shortened: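 NTUB1 cells on coverslips were treated for 24 h, then fixed in 2% formaldehyde/PBS for 20 min and in cold methanol (−20 °C) for 3 min. Stained with anti-α-tubulin monoclonal antibody for 3 h at room temperature, then rhodamine-conjugated secondary antibody for 1 h in the dark. Mounted in 80% glycerol/PBS and examined by fluorescence microscopy.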

Structure (SMILES): CCC(=O)O[C@H]1CC[C@]2(C)[C@H]3CC=C4[C@@H]5[C@@H](C)[C@H](C)CC[C@]5(C(=O)O)CC[C@@]4(C)[C@]3(C)CC[C@H]2C1(C)C
Activity [1]: 72.53%
IC50 [2]: > 30 µM

Structure (SMILES): COC(=O)[C@]12CC[C@@H](C)[C@H](C)[C@H]1C1=CC[C@@H]3[C@@]4(C)CCC(=O)C(C)(C)[C@@H]4CC[C@@]3(C)[C@]1(C)CC2
IC50 [2]: 29.6 µM

Structure (SMILES): CC(C)=CCOC(=O)[C@]12CC[C@@H](C)[C@H](C)[C@H]1C1=CC[C@@H]3[C@@]4(C)CC[C@H](O)C(C)(C)[C@@H]4CC[C@@]3(C)[C@]1(C)CC2
IC50 [2]: 10.9 µM

Structure (SMILES): CC(C)OC(=O)[C@]12CC[C@@H](C)[C@H](C)[C@H]1C1=CC[C@@H]3[C@@]4(C)CC[C@H](O)C(C)(C)[C@@H]4CC[C@@]3(C)[C@]1(C)CC2
IC50 [2]: 7.97 µM
Activity (PC-3): Active
Activity (A549): Active
Activity (NTUB1 [3]): Active
Activity (NTUB1 [4]): inactive
Activity (NTUB1 [5]): Active
Activity (NTUB1 [6]): Active
Activity (NTUB1 [7]): Active
Activity [8]: 13.8%
Activity [9]: 33.9%
Activity [10]: 31.7%
Activity [11]: 15.3%
Activity [12]: 23.5%
Activity [13]: 51%
Activity [14]: 15.8%
Activity [15]: 9.18%
Activity [16]: 23.73%
Activity [17]: 58.1%
Activity [18]: 4.53%
Activity [19]: 11%
Activity [20]: 6.73%
Activity [21]: 52.1%
Activity [22]: 20.5%
Activity [23]: 16.2%
Activity [24]: 43.81%
Activity [25]: 8.53%
Activity [26]: 1.31%
Activity [27]: 1.96%
Activity (NTUB1 [28]): Active

Structure (SMILES): CCCCOC(=O)[C@]12CC[C@@H](C)[C@H](C)[C@H]1C1=CC[C@@H]3[C@@]4(C)CC[C@H](O)C(C)(C)[C@@H]4CC[C@@]3(C)[C@]1(C)CC2
IC50 [2]: 15.6 µM

Structure (SMILES): CCCCCOC(=O)[C@]12CC[C@@H](C)[C@H](C)[C@H]1C1=CC[C@@H]3[C@@]4(C)CC[C@H](O)C(C)(C)[C@@H]4CC[C@@]3(C)[C@]1(C)CC2
IC50 [2]: 27.8 µM

Structure (SMILES): C[C@H]1[C@H](C)CC[C@]2(C(=O)O)CC[C@]3(C)C(=CC[C@@H]4[C@@]5(C)CCC(=O)OC(C)(C)[C@@H]5CC[C@]43C)[C@H]12
Activity [1]: 63.91%
IC50 [2]: > 30 µM

Structure (SMILES): CCCCCCOC(=O)[C@]12CC[C@@H](C)[C@H](C)[C@H]1C1=CC[C@@H]3[C@@]4(C)CC[C@H](O)C(C)(C)[C@@H]4CC[C@@]3(C)[C@]1(C)CC2
IC50 [2]: 26.2 µM

Structure (SMILES): C=C(C)[C@@H]1CC[C@]2(C)[C@H](CC=C3[C@@H]4[C@@H](C)[C@H](C)CC[C@]4(C(=O)OC)CC[C@]32C)[C@@]1(C)CCC(=O)OC
IC50 [2]: 15.6 µM

Structure (SMILES): CCCOC(=O)[C@]12CC[C@@H](C)[C@H](C)[C@H]1C1=CC[C@@H]3[C@@]4(C)CC[C@H](O)C(C)(C)[C@@H]4CC[C@@]3(C)[C@]1(C)CC2
IC50 [2]: 18.3 µM

Activity (Tubulin (Homo sapiens)): Active
Structure (SMILES): CC(=O)O[C@H]1C(=O)[C@@]2(C)[C@H]([C@H](OC(=O)c3ccccc3)[C@]3(O)C[C@H](OC(=O)[C@H](O)[C@@H](NC(=O)c4ccccc4)c4ccccc4)C(C)=C1C3(C)C)[C@]1(OC(C)=O)CO[C@@H]1C[C@@H]2O

Structure (SMILES): C[C@H]1[C@H](C)CC[C@]2(C(=O)O)CC[C@]3(C)C(=CC[C@@H]4[C@@]5(C)CC[C@H](O)C(C)(C)[C@@H]5CC[C@]43C)[C@H]12 [URSOLIC ACID]
IC50 [2]: 29.4 µM
